Measurements: the RNAGym collection of RNA variant scans (doi:10.1038/nmeth.2970)

B1: NELF-E aptamer (parent)
chain: CCCAACGACUGCCGAGCGAGAUUACGCUUGAGCGCCCCACUGAGGAUGCCCACGGGCGAUUGGGGCACGG

Variants of: B1
Test: HiTS-RAP
Conditions: with NELF-E (Drosophila)
In short: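 Aptamer DNA templates bearing a T7 promoter and a ter site were sequenced on an Illumina GAIIx flowcell. T7 RNA polymerase then transcribed them in situ, and GST-Tus halted transcription over 30 minutes at 37°C. After a 30-minute room-temperature equilibration with NELF-E-mOrange at 0.064 to 1000 nM in HEPES binding buffer, clusters were imaged, using only the first binding curve. Intensities normalised to sequencing intensity were averaged per sequence and fitted with weighted Hill fits to give Kd, retaining only fits whose variance stayed under 1,000,000.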

Row | Variant | Kd
1 | G30A U41G | 5.12 nM
2 | G62C | 48.2 nM
3 | G62A | 16.9 nM
4 | G62U | 7.51 nM
5 | A43U A67U | 37.1 nM
6 | G45U A46G | 5.32 nM
7 | C38U | 7.54 nM
8 | C38G | 5.24 nM
9 | C38A | 31.4 nM
10 | A31G G54A | 18.4 nM
11 | A39U U61A | 17.4 nM
12 | U41G G65U | 6 nM
13 | U41G G65A | 6.9 nM
14 | U41G G64U | 5.28 nM
15 | U41G G64A | 6.38 nM
16 | U41G G64C | 7.1 nM
17 | A52U | 15.4 nM
18 | A52G | 4.24 nM
19 | A52C | 5.64 nM
20 | C33U A39U | 26.9 nM
21 | U41G A59U | 31.7 nM
22 | U41G A59G | 35.1 nM
23 | A39U G54A | 39.3 nM
24 | U41G C49U | 28 nM

Row | Variant | Kd
25 | U41G U61A | 34.9 nM
26 | U41A G62A | 102 nM
27 | A31U C53U | 3.69 nM
28 | A31U U41G | 7.78 nM
29 | U47A G54A | 15.1 nM
30 | G30U | 5.41 nM
31 | G30C | 6.15 nM
32 | G30A | 4.41 nM
33 | G55A A67U | 11.2 nM
34 | C57U | 5.5 nM
35 | C57A | 13.9 nM
36 | C57G | 6.36 nM
37 | U61G | 7.54 nM
38 | U61C | 63.7 nM
39 | U61A | 28.4 nM
40 | C37U U41G | 16.1 nM
41 | G63U G65U | 5.32 nM
42 | G55C | 7.14 nM
43 | G55U | 6.36 nM
44 | G55A | 7.36 nM
45 | A67C | 4.99 nM
46 | A67U | 6.41 nM
47 | A67G | 5.33 nM
48 | A39G U61C | 8.88 nM

Row | Variant | Kd
49 | G63C | 33.8 nM
50 | G63U | 10.3 nM
51 | G63A | 12.8 nM
52 | G34A | 6.53 nM
53 | G34C | 9.79 nM
54 | G34U | 5.56 nM
55 | A39G G54A | 23.3 nM
56 | U41G G48A | 7.62 nM
57 | C57U A67G | 4.59 nM
58 | U61C A67G | 68.2 nM
59 | A46U A59G | 60.5 nM
60 | G64A G65U | 5.13 nM
61 | A31G G64A | 10.8 nM
62 | A43G | 24.6 nM
63 | A43C | 76 nM
64 | A43U | 67 nM
65 | U41A A67U | 59.4 nM
66 | G64C | 7.73 nM
67 | G64A | 7.74 nM
68 | G64U | 7.29 nM
69 | G34C C35G | 3.76 nM
70 | A31U A39U | 38.1 nM
71 | C37A | 13.7 nM
72 | C37G | 5.85 nM

Row | Variant | Kd
73 | C37U | 11.1 nM
74 | A46G G54A | 129 nM
75 | C38U A39G | 6.36 nM
76 | G62U G64U | 5.62 nM
77 | G55A G65U | 6.71 nM
78 | U61G G62U | 5.22 nM
79 | U61A A67G | 27.4 nM
80 | U61A A67U | 49.7 nM
81 | U41G A43U | 26.3 nM
82 | U41G A43G | 8.31 nM
83 | A31G | 6.92 nM
84 | A31C | 4.61 nM
85 | A31U | 5.92 nM
86 | C66U | 4.61 nM
87 | C66G | 4.38 nM
88 | C66A | 4.61 nM
89 | G65U A67U | 8.45 nM
90 | C37A U41G | 15.9 nM
91 | A46U | 63.2 nM
92 | A46G | 26.5 nM
93 | A46C | 9.89 nM
94 | A31G A67U | 10.7 nM
95 | C33G G34U | 5.51 nM
96 | U41G G55A | 7.84 nM

Row | Variant | Kd
97 | U41G G55U | 7.2 nM
98 | U41G G55C | 6.95 nM
99 | A59G G64A | 44.7 nM
100 | A39U | 23.5 nM
101 | A39C | 20.5 nM
102 | A39G | 8.97 nM
103 | A43G U60C | 20.1 nM
104 | A52U C66U | 15.1 nM
105 | C36A G64A | 14.3 nM
106 | U41G A52G | 4.52 nM
107 | U41G A52U | 16.4 nM
108 | U41G G45A | 53.9 nM
109 | U41G G45U | 5.07 nM
110 | C53U G64A | 4.84 nM
111 | U41G G63A | 16.8 nM
112 | U41G G63U | 11.8 nM
113 | A43G A67U | 23.5 nM
114 | A31G G32U | 4.81 nM
115 | A31G G32A | 5.29 nM
116 | A39G U41G | 6.74 nM
117 | C53A | 4.92 nM
118 | C53U | 3.8 nM
119 | C53G | 5.16 nM
120 | A31G C51U | 7.88 nM

Row | Variant | Kd
121 | U41G G62A | 19.9 nM
122 | U41G | 5.16 nM
123 | U41A | 73.7 nM
124 | U41C | 68.9 nM
125 | G32A U41G | 5.08 nM
126 | U41G C50U | 13.8 nM
127 | C36G | 6 nM
128 | C36U | 6.29 nM
129 | C36A | 8.24 nM
130 | A39U A67U | 55 nM
131 | A39U A67G | 27.3 nM
132 | C38U U41G | 7.77 nM
133 | A43G A59G | 69 nM
134 | U41G C53U | 3.62 nM
135 | G32A | 4.35 nM
136 | G32U | 5.38 nM
137 | G32C | 4.57 nM
138 | A31G G65A | 9.82 nM
139 | A46U U47G | 5.55 nM
140 | C68U | 4.59 nM
141 | C68G | 4.57 nM
142 | C68A | 5.29 nM
143 | C40G | 5.55 nM
144 | C40A | 71.3 nM

Row | Variant | Kd
145 | C40U | 56.6 nM
146 | U41A A52U | 81 nM
147 | G65U C66G | 4.98 nM
148 | U41C G54A | 103 nM
149 | C50G | 6.31 nM
150 | C50U | 12.2 nM
151 | C50A | 14.7 nM
152 | G30U A31G | 6.4 nM
153 | A31G A39G | 14.3 nM
154 | C53G G54U | 4.24 nM
155 | G54A G55A | 26.2 nM
156 | A39U G48A | 49 nM
157 | G54A C66U | 16.9 nM
158 | C33U | 4.92 nM
159 | C33A | 4.67 nM
160 | C33G | 5.4 nM
161 | C35U | 13 nM
162 | C35A | 6.56 nM
163 | C35G | 6.51 nM
164 | C33U G54A | 6.14 nM
165 | A39U C66U | 21.2 nM
166 | A39G G63A | 87.1 nM
167 | A31G G55A | 9.56 nM
